This note sets out measurements from PubChem BioAssay.

Activity calls are given as the source filed them.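 Rule for the calls, unless noted: active = Her2 level under about 52% in both replicate screens, with viability over 70% of control (limit read from the data); inconclusive = Her2 under the limit in one screen only, or viability under 70%; inactive = Her2 level above the set limit.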 Peptide text beside a SMILES is read from it. * marks the point of attachment. Boc = CC(C)(C)OC(=O)*

The nature of test [1]: Her2 expression decrease, cell viability multiplex – SKBR3 breast tumor cells, AlphaScreen, ATP viability, primary screen (AID 461).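 For Her2 level: lower value means less Her2 protein in the cells.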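 For viability: percent of carrier control wells set as 100% viability.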 Particulars: SKBR3 Her2 protein level, 18-24 h, measured here: SKBR3 viability, ATP luminescence, at 10 µM.
Test [2] has as its target Receptor tyrosine-protein kinase erbB-2 (Homo sapiens) (UniProt P04626). The description is as above. Particulars: 18-24 h, at 10 µM, stronger effect = lower value.
The nature of test [3]: reduced viability of SK-BR-3 breast cancer cells – cell-based, 24 h, human, pilot screen (AID 572;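 active = viability at or below 10% of carrier control in both of two separate runs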;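 note: compound exposure lasted between 18 and 24 h rather than exactly 24 h; 100% = carrier-treated control wells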). Particulars: SK-BR-3 viability, CellTiter-Glo luminescence, at 10 µM, stronger effect = lower value.
The nature of test [4]: HUVEC growth inhibition – cell-based, human, primary screen (AID 575;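 active = viability at or below 30% in both replicate assays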;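 note: 100% = median of untreated cell wells with 0.1% DMSO on each plate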). Particulars: HUVEC proliferation, CellTiter-Glo luminescence, 72 h; at 10 µM; stronger effect = lower value. An outline of the steps:
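Material: primary human umbilical vein endothelial cells / Schedule: 72 h exposure, 37 °C, 5% CO2, 30 min RT equilibration / Signal: ATP-based CellTiter-Glo luminescent read / Read-out basis: percent of median DMSO-control luminescence / Control set: 32 DMSO-only cell-control wells (high), 32 MePR drug-control wells (low) per plate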

The nature of test [5]: H69AR cell proliferation blockers – human, duplicate replicates, primary screen (AID 580;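 active = viability at or under a set limit in both replicates, limit being median viability minus 3 SD, cut at about 48% in these data, passing the limit was not always enough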;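 note: 100% = mean luminescence of untreated wells and 0% = no signal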). Particulars: H69AR lung tumor cells viability, ATP luminescence, 72 h; at 10 µM; stronger effect = lower value.
Test [6] in a line: MRP1 drug-resistance reversers in H69AR cells – cell-based, doxorubicin co-treatment, pilot screen (AID 601;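 active = viability loss from added drug above about 55%, and viability with drug at most 40%, in both replicates, limit read from the data, passing the limit was not always enough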). Particulars: CellTiter-Glo, 72 h, at 10 µM; for differential viability (reversal): stronger effect = higher value.
The nature of test [7]: yeast transport mutant growth inhibition pilot in 384-well plates, post-Golgi transport modulator project (AID 636; in the data active = inhibition above about 31%). Particulars: absorbance 615 nm, about 18 h, stronger effect = higher value.
A short description of test [8]: growth suppression of yeast trafficking mutant, preliminary HTS, modulators of trafficking downstream of Golgi apparatus project, 1536-format plate, OD 615 nm (AID 637; in the data active = inhibition above about 30%). Particulars: yeast transport mutant growth, absorbance 615 nm, 18 h; stronger effect = higher value.
The mark [9] stands for this setting: H69AR cells + 2 uM doxorubicin, measured here: viability with 2 uM doxorubicin, stronger effect = lower value.
Where [10] appears, read: H69AR cells, compound alone cytotoxicity.

Sequence of Receptor tyrosine-protein kinase erbB-2 (Homo sapiens) (P04626 whole entry, looked up): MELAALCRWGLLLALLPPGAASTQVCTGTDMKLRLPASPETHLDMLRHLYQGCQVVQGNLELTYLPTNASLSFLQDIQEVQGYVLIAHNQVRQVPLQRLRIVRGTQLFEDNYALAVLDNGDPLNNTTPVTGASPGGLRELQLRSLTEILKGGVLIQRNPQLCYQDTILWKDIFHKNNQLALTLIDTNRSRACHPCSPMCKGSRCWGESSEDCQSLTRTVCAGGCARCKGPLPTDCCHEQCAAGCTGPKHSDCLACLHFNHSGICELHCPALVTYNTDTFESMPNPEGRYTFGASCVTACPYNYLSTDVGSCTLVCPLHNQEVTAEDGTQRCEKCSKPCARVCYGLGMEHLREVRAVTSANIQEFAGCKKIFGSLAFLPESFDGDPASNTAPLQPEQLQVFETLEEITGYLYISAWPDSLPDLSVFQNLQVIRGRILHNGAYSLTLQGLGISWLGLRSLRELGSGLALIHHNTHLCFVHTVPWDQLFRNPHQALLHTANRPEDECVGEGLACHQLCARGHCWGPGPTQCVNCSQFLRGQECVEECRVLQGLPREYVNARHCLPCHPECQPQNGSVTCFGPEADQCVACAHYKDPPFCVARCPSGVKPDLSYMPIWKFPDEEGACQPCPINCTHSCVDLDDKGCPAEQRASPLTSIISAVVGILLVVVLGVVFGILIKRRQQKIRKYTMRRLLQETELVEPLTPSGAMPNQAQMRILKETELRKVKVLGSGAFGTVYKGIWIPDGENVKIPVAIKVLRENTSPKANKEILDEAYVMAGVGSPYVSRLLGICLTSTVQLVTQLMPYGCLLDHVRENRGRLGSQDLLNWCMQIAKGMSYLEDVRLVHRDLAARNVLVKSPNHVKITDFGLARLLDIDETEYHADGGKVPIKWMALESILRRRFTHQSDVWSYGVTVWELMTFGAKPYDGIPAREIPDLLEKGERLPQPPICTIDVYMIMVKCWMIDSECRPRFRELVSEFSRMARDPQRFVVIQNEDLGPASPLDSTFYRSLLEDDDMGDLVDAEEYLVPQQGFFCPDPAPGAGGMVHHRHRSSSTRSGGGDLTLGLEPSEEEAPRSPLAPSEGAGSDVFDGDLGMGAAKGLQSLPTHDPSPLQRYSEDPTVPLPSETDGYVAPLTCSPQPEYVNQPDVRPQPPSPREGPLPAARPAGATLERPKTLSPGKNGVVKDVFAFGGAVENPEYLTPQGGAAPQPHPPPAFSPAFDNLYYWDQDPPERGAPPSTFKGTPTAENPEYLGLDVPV

With `O=C(O)c1c(Cl)c(Cl)c(Cl)c(Cl)c1C(=O)N1CCOCC1`, the viability in test [1] is 109%; in test [3], 109% (inactive); in test [4], 106% (inactive); in test [5], 95.7% (inactive); in test [6] (setting [9]), 92.8%; in test [6] (setting [10]), 95.7%. Besides, the Her2 level in test [2] is 90% (inactive). Further, the differential viability (reversal) in test [6] (H69AR cells + 2 uM doxorubicin) was 2.91% (inactive). Besides, the inhibition in test [7] is -5.97% (inactive); in test [8] it was 0.16% (inactive).

With `COCCOC(=O)/C=C1/NC(=O)CS1`, the viability was 96.5% in test [1]; 96.5% (inactive) in test [3]; 106% (inactive) in test [4]; 93.8% (inactive) in test [5]; 89.6% in test [6] (setting [9]); 93.8% in test [6] (setting [10]). In addition, the Her2 level in test [2] is 94.5% (inactive). In addition, the differential viability (reversal) in test [6] (H69AR cells + 2 uM doxorubicin) was 4.28% (inactive). The inhibition in test [7] is -5.6% (inactive); in test [8] it was 1.48% (inactive).

Consider `COc1ccc(C)cc1NCc1cccc(OC)c1OC`, for which the viability is 75.5% in test [1]; 75.5% (inactive) in test [3]; 87.2% (inactive) in test [4]; 102% (inactive) in test [5]; 109% in test [6] (setting [9]); 102% in test [6] (setting [10]). Also, the Her2 level in test [2] was 90.5% (inactive). Further, the differential viability (reversal) in test [6] (H69AR cells + 2 uM doxorubicin) was -6.87% (inactive). Further, the inhibition is -5.41% (inactive) in test [7] and -6.39% (inactive) in test [8].

In the case of `COc1cc(-c2nnc(SCC(=O)c3cc(C)n(CC4CCCO4)c3C)o2)cc(OC)c1OC` (stereo not given), the viability in test [1] was 104%; in test [3], 104% (inactive); in test [4], 76.4% (inactive); in test [5] it was 77.5% (inactive); in test [6] (setting [9]), 79.5%; in test [6] (setting [10]), 77.5%. The Her2 level in test [2] is 66.5% (inactive). Also, in test [6] (H69AR cells + 2 uM doxorubicin), the differential viability (reversal) is -2% (inactive). Further, the inhibition in test [7] is -5.95% (inactive); in test [8], -4.83% (inactive).

As to `CCCC(C(=O)NCc1ccco1)N(C(=O)CNS(=O)(=O)c1ccc(Cl)cc1)C1CCCC1` (stereo not given), the viability in test [1] was 122%; in test [3], 122% (inactive); in test [4] it was 74.1% (inactive); in test [5], 82.7% (inactive); in test [6] (setting [9]) it was 86.8%; in test [6] (setting [10]), 82.7%. In addition, the Her2 level in test [2] was 91% (inactive). Besides, in test [6] (H69AR cells + 2 uM doxorubicin), the differential viability (reversal) is -4.13% (inactive). Also, the inhibition is -0.13% (inactive) in test [7] and 3.55% (inactive) in test [8].

Turning to `Cc1ncoc1C(=O)Nc1ccccc1C(N)=O`, the viability was 104% in test [1]; 104% (inactive) in test [3]; 106% (inactive) in test [4]; 102% (inactive) in test [5]; 85.5% in test [6] (setting [9]); 102% in test [6] (setting [10]). The Her2 level in test [2] was 101% (inactive). Moreover, the differential viability (reversal) in test [6] (H69AR cells + 2 uM doxorubicin) was 16.3% (inactive). For the same compound, the inhibition in test [7] is -6.08% (inactive); in test [8] it was -1% (inactive).

On to `CCOC(=O)Cn1c2c(c(=N)c3ccccc31)CCC2`, for which the viability in test [1] is 122%; in test [3], 122% (inactive); in test [4], 89.4% (inactive); in test [5], 92.6% (inactive); in test [6] (setting [9]) it was 90.3%; in test [6] (setting [10]), 92.6%. Besides, the Her2 level in test [2] was 98% (inactive). The differential viability (reversal) in test [6] (H69AR cells + 2 uM doxorubicin) is 2.31% (inactive). For the same compound, the inhibition in test [7] is -6.27% (inactive); in test [8], -1.15% (inactive).

For `COc1cc(OC)cc(-c2nnc(Nc3nc4c(F)cccc4s3)o2)c1`, the viability in test [1] is 95.5%; in test [3], 95.5% (inactive); in test [4] it was 5.89% (active); in test [5] it was 69.4% (inactive); in test [6] (setting [9]), 87.3%; in test [6] (setting [10]), 69.4%. Besides, the Her2 level in test [2] was 74% (inactive). Moreover, in test [6] (H69AR cells + 2 uM doxorubicin), the differential viability (reversal) was -17.9% (inactive). The values for the inhibition in test [7] and in test [8] were -5.07% (inactive) and 13.4% (inactive), respectively.

As to `Cc1cccc(Cc2nnc(NC(=O)c3cccc(S(=O)(=O)N4CCOCC4)c3)s2)c1`, the viability in test [1] was 107%; in test [3], 107% (inactive); in test [4], 87.1% (inactive); in test [5], 79.2% (inactive); in test [6] (setting [9]), 82.2%; in test [6] (setting [10]), 79.2%. Besides, in test [2], the Her2 level was 100% (inactive). Moreover, the differential viability (reversal) in test [6] (H69AR cells + 2 uM doxorubicin) is -2.97% (inactive). For the same compound, the inhibition in test [7] is -1.82% (inactive); in test [8] it was -5.33% (inactive).

As to `CC(=O)c1c(C)[nH]c(C(=O)N2CCN(C(=O)c3ccco3)CC2)c1C`, the viability in test [1] was 85%; in test [3], 85% (inactive); in test [4], 94.5% (inactive); in test [5], 99.1% (inactive); in test [6] (setting [9]) it was 98.7%; in test [6] (setting [10]), 99.1%. In addition, in test [2], the Her2 level was 102% (inactive). Also, the differential viability (reversal) in test [6] (H69AR cells + 2 uM doxorubicin) was 0.42% (inactive). The inhibition in test [7] is -2.3% (inactive); in test [8] it was -0.49% (inactive).

Regarding `CC(=O)Nc1cccc(OCC(O)Cn2cnc3ccccc32)c1` (stereo not given), the viability in test [1] was 128%; in test [3], 128% (inactive); in test [4], 90% (inactive); in test [5], 97.9% (inactive); in test [6] (setting [9]), 92.7%; in test [6] (setting [10]) it was 97.9%. Also, the Her2 level in test [2] was 110% (inactive). Moreover, in test [6] (H69AR cells + 2 uM doxorubicin), the differential viability (reversal) was 5.28% (inactive). Moreover, the values for the inhibition in test [7] and in test [8] were -0.14% (inactive) and 7.14% (inactive), respectively.

As to `CC(C)CC(NC(=O)OC(C)(C)C)C(=O)NC(C(=O)NC(C)C(N)=O)C(C)C` (stereo not drawn) (Boc-Leu-Val-Ala-NH2; configuration not given here), the viability was 102% in test [1]; 102% (inactive) in test [3]; 94.2% (inactive) in test [4]; 112% (inactive) in test [5]; 93% in test [6] (setting [9]); 112% in test [6] (setting [10]). The Her2 level in test [2] was 107% (inactive). For the same compound, the differential viability (reversal) in test [6] (H69AR cells + 2 uM doxorubicin) is 19.3% (inactive). In addition, the inhibition in test [7] is -4.27% (inactive); in test [8] it was -3.23% (inactive).

On to `O=C(CN1C(=O)CSC1=O)N1CCc2ccccc2C1`, for which the viability in test [1] was 100%; in test [3], 100% (inactive); in test [4], 73.4% (inactive); in test [5], 89.6% (inactive); in test [6] (setting [9]), 89.3%; in test [6] (setting [10]) it was 89.6%. For the same compound, the Her2 level in test [2] was 98% (inactive). In addition, the differential viability (reversal) in test [6] (H69AR cells + 2 uM doxorubicin) was 0.255% (inactive). Besides, the figures for the inhibition in test [7] and in test [8] were -2.34% (inactive) and -3.5% (inactive), respectively.

In the case of `CCOC(=O)CSc1nnc([C@H](C)NC(=O)OC(C)(C)C)o1`, the viability in test [1] was 104%; in test [3] it was 104% (inactive); in test [4], 107% (inactive); in test [5], 106% (inactive); in test [6] (setting [9]), 85.7%; in test [6] (setting [10]), 106%. Besides, in test [2], the Her2 level was 97% (inactive). Also, the differential viability (reversal) in test [6] (H69AR cells + 2 uM doxorubicin) is 20.2% (inactive). The values for the inhibition in test [7] and in test [8] were -5.58% (inactive) and -10.2% (inactive), respectively.

As a reminder, the viability is a read-out of living cells in per cent, often relative to untreated cells. A word on the inhibition: it is the change of the read-out against control, counted positive when it falls.
